Data: ChEMBL document CHEMBL3232744, “Design, synthesis, acetylcholinesterase inhibition and larvicidal activity of girgensohnine analogs on Aedes aegypti, vector of dengue fever” (Eur J Med Chem, 2014)
In brackets after ≈: the same amount, converted by molar mass. Activity calls are given as the source filed them. The calls are words filed in the database; no cut-off is given here.

How the values were obtained:
[1] = Dissociation constant, pKa of the compound; assay type: physicochemical
[2] = biological target: Acetylcholinesterase (Homo sapiens, UniProt P22303); assay: Inhibition of AChE (unknown origin) by Ellman colorimetric method
Sequence of Acetylcholinesterase (P22303 whole entry): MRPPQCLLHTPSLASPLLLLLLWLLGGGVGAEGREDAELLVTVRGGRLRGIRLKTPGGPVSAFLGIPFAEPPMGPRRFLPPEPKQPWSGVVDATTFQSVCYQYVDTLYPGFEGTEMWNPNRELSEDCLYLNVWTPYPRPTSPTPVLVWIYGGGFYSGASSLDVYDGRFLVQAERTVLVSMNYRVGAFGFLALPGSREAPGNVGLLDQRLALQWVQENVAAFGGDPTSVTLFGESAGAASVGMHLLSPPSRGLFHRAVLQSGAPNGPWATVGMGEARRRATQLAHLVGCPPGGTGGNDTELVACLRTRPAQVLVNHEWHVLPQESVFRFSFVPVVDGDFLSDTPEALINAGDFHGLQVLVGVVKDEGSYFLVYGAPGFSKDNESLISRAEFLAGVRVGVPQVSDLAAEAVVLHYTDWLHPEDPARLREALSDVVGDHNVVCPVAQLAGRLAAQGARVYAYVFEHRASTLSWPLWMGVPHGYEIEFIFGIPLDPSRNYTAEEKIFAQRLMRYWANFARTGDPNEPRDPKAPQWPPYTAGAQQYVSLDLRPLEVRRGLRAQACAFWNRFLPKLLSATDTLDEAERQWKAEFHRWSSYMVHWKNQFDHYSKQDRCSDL

[3] = tested on: Aedes aegypti; assay: Insecticidal activity against third-instar larvae of Aedes aegypti assessed as mortality; assay type: functional
In short: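 Third-instar larvae exposed in a diagnostic screen to 1000, 300, 270, 180, 140, 70, 60, 45 and 25 ppm. Five larvae per pot, four replicates per concentration, 1% DMSO-only control. Mortality scored at 24 and 48 h; larvae unable to reach the water surface when touched were counted dead.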

[4] = tested on: Aedes aegypti; assay: Insecticidal activity against third-instar larvae of Aedes aegypti assessed as mortality after 48 hrs; assay type: functional
In short: (§1)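 In a second bioassay, third-instar larvae were exposed to 150, 130, 100, 85 and 55 ppm, with a 1% DMSO control. Five larvae per pot, four replicates. Death was scored as failure to reach the water surface when touched, at 24 h or 48 h. LC50 and LC99 with confidence intervals came from probit analysis.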

[5] = tested on: Aedes aegypti; assay: Insecticidal activity against third-instar larvae of Aedes aegypti assessed as mortality at 180 ppm after 24 to 48 hrs; assay type: functional, organism-based
In short: (§2)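 Diagnostic screen with third-instar larvae. Five larvae per pot, four replicates per concentration. Compounds tested at 300, 270, 180, 140, 70, 60, 45 and 25 ppm. Control pots held 1% DMSO only. Mortality was scored at 24 and 48 h. Larvae that could not reach the water surface when touched were counted as dead.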

[6] = tested on: Aedes aegypti; assay: Insecticidal activity against third-instar larvae of Aedes aegypti assessed as mortality at 300 ppm after 24 to 48 hrs; assay type: functional, organism-based; in short: as §2
[7] = tested on: Aedes aegypti; assay: Insecticidal activity against third-instar larvae of Aedes aegypti assessed as mortality after 24 hrs; assay type: functional; in short: as §1
[8] = tested on: Aedes aegypti; assay: Insecticidal activity against third-instar larvae of Aedes aegypti assessed as mortality at 140 ppm after 24 to 48 hrs; assay type: functional, organism-based; in short: as §2
[9] = tested on: Aedes aegypti; assay: Insecticidal activity against third-instar larvae of Aedes aegypti assessed as mortality at 270 ppm after 24 to 48 hrs; assay type: functional, organism-based; in short: as §2
[10] = tested on: Aedes aegypti; assay: Insecticidal activity against third-instar larvae of Aedes aegypti assessed as mortality at 25 ppm after 24 to 48 hrs; assay type: functional, organism-based; in short: as §2
[11] = tested on: Aedes aegypti; assay: Insecticidal activity against third-instar larvae of Aedes aegypti assessed as mortality at 60 ppm after 24 to 48 hrs; assay type: functional, organism-based; in short: as §2
[12] = tested on: Aedes aegypti; assay: Insecticidal activity against third-instar larvae of Aedes aegypti assessed as mortality at 70 ppm after 24 to 48 hrs; assay type: functional, organism-based; in short: as §2
[13] = tested on: Aedes aegypti; assay: Insecticidal activity against third-instar larvae of Aedes aegypti assessed as mortality at 45 ppm after 24 to 48 hrs; assay type: functional, organism-based; in short: as §2

Compound | pKa [1] | IC50 [2] [µM] | further results
COc1cc(C(C#N)N2CCCC2)cc(OC)c1OC (racemic) | 4.2 | 321 | –
COc1cc(C(C#N)N2CCN(C)CC2)ccc1O (racemic) | 7.7 | 340 | –
COc1ccc(C(C#N)N2CCCC2)cc1O (racemic) | 4.3 | 394 | –
COc1ccc(C(C#N)N2CCOCC2)cc1O (racemic) | 2.2 | 363 | –
COP(=S)(OC)Oc1ccc(Sc2ccc(OP(=S)(OC)OC)cc2)cc1 [TEMEFOS] | – | – | LC50 [3]: 6 ng/mL (≈ 0.0129 µM)
COc1ccc(C(C#N)N2CCCCC2)cc1O (racemic) | 4 | 478 | –
COc1cc(C(C#N)N2CCCCC2)cc(OC)c1OC (racemic) | 3.9 | 381 | –
N#CC(c1ccc(O)cc1)N1CCCCC1 (racemic) | 4.2 | 93 | –
COc1ccc(C(C#N)N2CCN(C)CC2)cc1O (racemic) | 7.7 | 350 | –
COc1cc(C(C#N)N2CCOCC2)ccc1O (racemic) | 2.3 | 409 | –
COc1cc(C(C#N)N2CCOCC2)cc(OC)c1OC (racemic) | 2.1 | 389 | –
COc1ccc(C(C#N)N2CCN(C)CC2)cc1OC (racemic) | 7.6 | 379 | –
COc1ccc(C(C#N)N2CCCCC2)cc1OC (racemic) | 4 | 45 | LC99 [4]: 155.57 ppm; LC50 ([4]; Aedes aegypti, 48 h): 87.5 µg/mL (≈ 336 µM); Activity [5]: Active; Activity [6]: Active; LC99 [7]: 147.54 ppm; LC50 ([7]; Aedes aegypti, 24 h): 88.1 µg/mL (≈ 338 µM)
N#CC(c1ccc2c(c1)OCO2)N1CCOCC1 (racemic) | 2.2 | 58 | Activity [8]: Active
COc1cc(C(C#N)N2CCCC2)ccc1O (racemic) | 4.4 | 358 | –
CCOP(=S)(OCC)Oc1cc(C)nc(C(C)C)n1 [DIMPYLATE] | – | 1.9 | –
N#CC(c1ccc2c(c1)OCO2)N1CCCC1 (racemic) | 4.3 | 51 | Activity [9]: Active; Activity [5]: Active; Activity [8]: Active
CN1CCN(C(C#N)c2ccc3c(c2)OCO3)CC1 (racemic) | 7.6 | 275 | –
COc1cc(C(C#N)N2CCCCC2)ccc1O (racemic) | 4.1 | 448 | –
N#CC(c1ccc(O)cc1)N1CCCC1 (racemic) | 4.5 | – | –
COc1ccc(C(C#N)N2CCOCC2)cc1OC (racemic) | 2.2 | 54 | Activity [8]: Active
COc1ccc(C(C#N)N2CCCC2)cc1OC (racemic) | 4.3 | 42 | Activity [5]: Active; Activity [10]: Active; Activity [8]: Active; Activity [11]: Active
COc1cc(C(C#N)N2CCN(C)CC2)cc(OC)c1OC (racemic) | 7.6 | 406 | –
N#CC(c1ccc(O)cc1)N1CCOCC1 (racemic) | 2.4 | – | –
N#CC(c1ccc2c(c1)OCO2)N1CCCCC1 (racemic) | 4 | 61.4 | Activity [9]: Active; Activity [5]: Active; Activity [12]: Active; Activity [10]: Active; Activity [8]: Active; Activity [13]: Active
CN1CCN(C(C#N)c2ccc(O)cc2)CC1 (racemic) | 7.7 | – | –
